Values after ≈ are worked out from the molar mass of the structure shown.
Experiments:
L132 = test: Cytotoxicity against human L132 cells after 72 hrs by MTT assay; type: cell-based
How it was run: (§1)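 MTT assay. Cells seeded at 5000-10 000 per well and incubated at 37 °C in CO₂ with compound at 1-100 µg/mL in triplicate wells for 72 h, then MTT added. Absorbance read at 540 nm; % cytotoxicity = 100 × (1 − treated/control). IC50 obtained by nonlinear regression; NA means IC50 above 100 µg/mL.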

[1] = Cytotoxicity against human ECV304 cells after 72 hrs by MTT assay; type: cell-based, ECV-304; how it was run: as §1
HEK293 = test: Cytotoxicity against human HEK293 cells after 72 hrs by MTT assay; type: cell-based; how it was run: as §1
KB = test: Cytotoxicity against human KB cells after 72 hrs by MTT assay; type: cell-based; how it was run: as §1
[2] = Cytotoxicity against human PA1 cells after 72 hrs by MTT assay; type: cell-based, PA-1; how it was run: as §1
HT-29 = test: Cytotoxicity against human HT29 cells after 72 hrs by MTT assay; type: cell-based; how it was run: as §1
DU-145 = test: Cytotoxicity against human DU145 cells after 72 hrs by MTT assay; type: cell-based; how it was run: as §1
MIA PaCa-2 = test: Cytotoxicity against human MiaPaCa2 cells after 72 hrs by MTT assay; type: cell-based; how it was run: as §1
[3] = Cytotoxicity against human Hep2 cells after 72 hrs by MTT assay; type: cell-based, HEp-2; how it was run: as §1
[4] = Homo sapiens, L132, 72 h, read-out: IC50
[5] = Homo sapiens, ECV-304, 72 h, read-out: IC50
[6] = Homo sapiens, HEK293, 72 h, read-out: IC50
[7] = Homo sapiens, KB, 72 h, read-out: IC50
[8] = Homo sapiens, PA-1, 72 h, read-out: IC50
[9] = Homo sapiens, HT-29, 72 h, read-out: IC50
[10] = Homo sapiens, DU-145, 72 h, read-out: IC50
[11] = Homo sapiens, MIA PaCa-2, 72 h, read-out: IC50
[12] = Homo sapiens, HEp-2, 72 h, read-out: IC50

## COCOc1cc(C2=C(c3cc(OC)c(OC)c(OC)c3)C(=O)CC2O[Si](C)(C)C(C)(C)C)ccc1OC (stereo not drawn)
L132; [4]
  IC50: 32 µg/mL (≈ 58.7 µM)
[1]; [5]
  IC50: 40 µg/mL (≈ 73.4 µM)
HEK293; [6]
  IC50: > 100 µg/mL
KB; [7]
  IC50: 33 µg/mL (≈ 60.6 µM)
[2]; [8]
  IC50: 13.5 µg/mL (≈ 24.8 µM)
HT-29; [9]
  IC50: 43 µg/mL (≈ 78.9 µM)
DU-145; [10]
  IC50: 34 µg/mL (≈ 62.4 µM)
MIA PaCa-2; [11]
  IC50: 50 µg/mL (≈ 91.8 µM)
[3]; [12]
  IC50: 12 µg/mL (≈ 22 µM)

## COc1ccc(C2=C(c3cc(OC)c(OC)c(OC)c3)/C(=N\O)C(O)C2)cc1F (stereo not drawn)
L132; [4]
  IC50: < 1 µg/mL
[1]; [5]
  IC50: 43 µg/mL (≈ 107 µM)
HEK293; [6]
  IC50: > 100 µg/mL
KB; [7]
  IC50: < 1 µg/mL
[2]; [8]
  IC50: > 100 µg/mL
HT-29; [9]
  IC50: < 1 µg/mL
DU-145; [10]
  IC50: 10 µg/mL (≈ 24.8 µM)
MIA PaCa-2; [11]
  IC50: 94 µg/mL (≈ 233 µM)
[3]; [12]
  IC50: < 1 µg/mL

## COc1ccc(C2=C(c3cc(OC)c(OC)c(OC)c3)C(=O)C(O)C2)cc1NC(=O)c1ccccc1 (stereo not drawn)
L132; [4]
  IC50: > 100 µg/mL
[1]; [5]
  IC50: > 100 µg/mL
HEK293; [6]
  IC50: > 100 µg/mL
KB; [7]
  IC50: > 100 µg/mL
[2]; [8]
  IC50: > 100 µg/mL
HT-29; [9]
  IC50: > 100 µg/mL
DU-145; [10]
  IC50: > 100 µg/mL
MIA PaCa-2; [11]
  IC50: > 100 µg/mL
[3]; [12]
  IC50: > 100 µg/mL

## COc1ccc(C2=C(c3cc(OC)c(OC)c(OC)c3)C(=O)CC2O)cc1O (stereo not drawn)
L132; [4]
  IC50: < 1 µg/mL
[1]; [5]
  IC50: > 100 µg/mL
HEK293; [6]
  IC50: > 100 µg/mL
KB; [7]
  IC50: < 1 µg/mL
[2]; [8]
  IC50: < 1 µg/mL
HT-29; [9]
  IC50: < 1 µg/mL
DU-145; [10]
  IC50: 8 µg/mL (≈ 20.7 µM)
MIA PaCa-2; [11]
  IC50: > 100 µg/mL
[3]; [12]
  IC50: < 1 µg/mL

## COc1ccc(C2=C(c3cc(OC)c(OC)c(OC)c3)C(=O)C(OC(C)=O)C2)cc1Cl (stereo not drawn)
L132; [4]
  IC50: < 1 µg/mL
[1]; [5]
  IC50: 3.5 µg/mL (≈ 7.83 µM)
HEK293; [6]
  IC50: 60 µg/mL (≈ 134 µM)
KB; [7]
  IC50: 64 µg/mL (≈ 143 µM)
[2]; [8]
  IC50: > 100 µg/mL
HT-29; [9]
  IC50: < 1 µg/mL
DU-145; [10]
  IC50: 64 µg/mL (≈ 143 µM)
MIA PaCa-2; [11]
  IC50: 24 µg/mL (≈ 53.7 µM)
[3]; [12]
  IC50: < 1 µg/mL

## COc1ccc(C2=C(c3cc(OC)c(OC)c(OC)c3)/C(=N\O)C(O)C2)cc1Cl (stereo not drawn)
L132; [4]
  IC50: < 1 µg/mL
[1]; [5]
  IC50: 18.5 µg/mL (≈ 44.1 µM)
HEK293; [6]
  IC50: 50 µg/mL (≈ 119 µM)
KB; [7]
  IC50: 9.8 µg/mL (≈ 23.3 µM)
[2]; [8]
  IC50: > 100 µg/mL
HT-29; [9]
  IC50: < 1 µg/mL
DU-145; [10]
  IC50: 16 µg/mL (≈ 38.1 µM)
MIA PaCa-2; [11]
  IC50: 33 µg/mL (≈ 78.6 µM)
[3]; [12]
  IC50: < 1 µg/mL

## COc1cc(C2=C(c3ccc(SC)cc3)CC(O)/C2=N/O)cc(OC)c1OC (stereo not drawn)
L132; [4]
  IC50: > 100 µg/mL
[1]; [5]
  IC50: 57 µg/mL (≈ 142 µM)
HEK293; [6]
  IC50: 27 µg/mL (≈ 67.3 µM)
KB; [7]
  IC50: 15 µg/mL (≈ 37.4 µM)
[2]; [8]
  IC50: 25.3 µg/mL (≈ 63 µM)
HT-29; [9]
  IC50: 36 µg/mL (≈ 89.7 µM)
DU-145; [10]
  IC50: 2.5 µg/mL (≈ 6.23 µM)
MIA PaCa-2; [11]
  IC50: 40 µg/mL (≈ 99.6 µM)
[3]; [12]
  IC50: < 1 µg/mL

## COc1ccc(C2=C(c3cc(OC)c(OC)c(OC)c3)/C(=N\O)CC2O)cc1O (stereo not drawn)
L132; [4]
  IC50: 8 µg/mL (≈ 19.9 µM)
[1]; [5]
  IC50: > 100 µg/mL
HEK293; [6]
  IC50: > 100 µg/mL
KB; [7]
  IC50: 10 µg/mL (≈ 24.9 µM)
[2]; [8]
  IC50: 3.7 µg/mL (≈ 9.22 µM)
HT-29; [9]
  IC50: 9 µg/mL (≈ 22.4 µM)
DU-145; [10]
  IC50: 23 µg/mL (≈ 57.3 µM)
MIA PaCa-2; [11]
  IC50: > 100 µg/mL
[3]; [12]
  IC50: < 1 µg/mL

## COc1ccc(C2=C(c3cc(OC)c(OC)c(OC)c3)C(=O)C(O)C2)cc1F (stereo not drawn)
L132; [4]
  IC50: < 1 µg/mL
[1]; [5]
  IC50: 19.5 µg/mL (≈ 50.2 µM)
HEK293; [6]
  IC50: > 100 µg/mL
KB; [7]
  IC50: 4.5 µg/mL (≈ 11.6 µM)
[2]; [8]
  IC50: > 100 µg/mL
HT-29; [9]
  IC50: < 1 µg/mL
DU-145; [10]
  IC50: 27 µg/mL (≈ 69.5 µM)
MIA PaCa-2; [11]
  IC50: 64 µg/mL (≈ 165 µM)
[3]; [12]
  IC50: < 1 µg/mL

## CC(=O)OC1C/C(=N/O)C(c2ccccc2)=C1c1ccccc1 (stereo not drawn)
L132; [4]
  IC50: > 100 µg/mL
[1]; [5]
  IC50: > 100 µg/mL
HEK293; [6]
  IC50: 92.3 µg/mL (≈ 300 µM)
KB; [7]
  IC50: 9 µg/mL (≈ 29.3 µM)
[2]; [8]
  IC50: > 100 µg/mL
HT-29; [9]
  IC50: > 100 µg/mL
DU-145; [10]
  IC50: > 100 µg/mL
MIA PaCa-2; [11]
  IC50: 4.5 µg/mL (≈ 14.6 µM)
[3]; [12]
  IC50: > 100 µg/mL

## COc1ccc(C2=C(c3cc(OC)c(OC)c(OC)c3)/C(=N\O)CC2OC(C)=O)cc1 (stereo in doubt; 22)
L132; l132
  IC50: 20 µg/mL (≈ 46.8 µM)
[1]; ecv-304
  IC50: 4 µg/mL (≈ 9.36 µM)
HEK293; hek293
  IC50: 32 µg/mL (≈ 74.9 µM)
KB; kb
  IC50: 5 µg/mL (≈ 11.7 µM)
[2]; pa-1
  IC50: 20 µg/mL (≈ 46.8 µM)
HT-29; ht-29
  IC50: 1.5 µg/mL (≈ 3.51 µM)
DU-145; du-145
  IC50: 20 µg/mL (≈ 46.8 µM)
MIA PaCa-2; mia paca-2
  IC50: 1 µg/mL (≈ 2.34 µM)
[3]; hep-2
  IC50: 3 µg/mL (≈ 7.02 µM)

## COc1ccc(C2=C(c3cc(OC)c(OC)c(OC)c3)/C(=N\O)C(OC(C)=O)C2)cc1Cl (stereo not drawn)
L132; [4]
  IC50: < 1 µg/mL
[1]; [5]
  IC50: 8 µg/mL (≈ 17.3 µM)
HEK293; [6]
  IC50: 32 µg/mL (≈ 69.3 µM)
KB; [7]
  IC50: 50 µg/mL (≈ 108 µM)
[2]; [8]
  IC50: 37.5 µg/mL (≈ 81.2 µM)
HT-29; [9]
  IC50: < 1 µg/mL
DU-145; [10]
  IC50: 17 µg/mL (≈ 36.8 µM)
MIA PaCa-2; [11]
  IC50: 10 µg/mL (≈ 21.6 µM)
[3]; [12]
  IC50: < 1 µg/mL
